{
  "source": "ChEMBL document CHEMBL4689842",
  "about": "“EUbOPEN Chemogenomics Library wave 1” (2021)",
  "system": "Fibroblast",
  "assay": "Multiplex assay against human fibroblast",
  "format": "toxicity, cell-based",
  "in_short": "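Imaging took place on a CQ1 microscope at 37°C and 5% CO2 once compound had been added to live cells stained at seeding with Hoechst33342, BioTracker Green Microtubule Cytoskeleton Dye, MitoTracker Red and Annexin V Alexa Fluor 680. CellPathfinder machine-learning gating classed cells as Hoechst high-intensity objects or normal cells, classed normal cells as having healthy, pyknosed or fragmented nuclei, and classed pyknosed cells as mitotic or apoptotic. Tubulin, mitochondrial-mass and membrane-permeability phenotypes are per cents of the healthy-nucleus cells.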",
  "key": {"[1]": {"settings": "12 h, 1 µM, compound concentration 1 uM, replicate 1"}, "[2]": {"settings": "12 h, 1 µM, compound concentration 1 uM, replicate 2"}, "[3]": {"settings": "12 h, 10 µM, compound concentration 10 uM, replicate 1"}, "[4]": {"settings": "12 h, 10 µM, compound concentration 10 uM, replicate 2"}, "[5]": {"settings": "24 h, 1 µM, compound concentration 1 uM, replicate 1"}, "[6]": {"settings": "24 h, 1 µM, compound concentration 1 uM, replicate 2"}, "[7]": {"settings": "24 h, 10 µM, compound concentration 10 uM, replicate 1"}, "[8]": {"settings": "24 h, 10 µM, compound concentration 10 uM, replicate 2"}},
  "data": [
    {"compound": "C=CC(=O)Nc1cccc(Oc2nc(Nc3ccc(N4CCN(C)CC4)cc3OC)ncc2Cl)c1", "values": [
      {"measurement": "Population Fragmented Nuclei (%)", "setting": "[1]", "value": 28, "unit": "%"},
      {"measurement": "Population Healthy Nuclei (%)", "setting": "[1]", "value": 65, "unit": "%"},
      {"measurement": "Population Hoechst High Intensity Objects (%)", "setting": "[1]", "value": 24, "unit": "%"},
      {"measurement": "Population Mitochondria Different-Phenotype (%)", "setting": "[1]", "value": 14, "unit": "%"},
      {"measurement": "Population Normal (%)", "setting": "[1]", "value": 75, "unit": "%"},
      {"measurement": "Population Pyknosed Nuclei (%)", "setting": "[1]", "value": 6, "unit": "%"},
      {"measurement": "Population Tubulin-Different-Phenotype (%)", "setting": "[1]", "value": 45, "unit": "%"},
      {"measurement": "Total Cell Count", "setting": "[1]", "value": 324},
      {"measurement": "Population Apoptotic (%)", "setting": "[2]", "value": 60, "unit": "%"},
      {"measurement": "Population Fragmented Nuclei (%)", "setting": "[2]", "value": 44, "unit": "%"},
      {"measurement": "Population Healthy Nuclei (%)", "setting": "[2]", "value": 48, "unit": "%"},
      {"measurement": "Population Hoechst High Intensity Objects (%)", "setting": "[2]", "value": 23, "unit": "%"},
      {"measurement": "Population Membrane Permeable-Phenotype (%)", "setting": "[2]", "value": 5, "unit": "%"},
      {"measurement": "Population Mitochondria Different-Phenotype (%)", "setting": "[2]", "value": 26, "unit": "%"},
      {"measurement": "Population Mitotic Cells (%)", "setting": "[2]", "value": 40, "unit": "%"},
      {"measurement": "Population Normal (%)", "setting": "[2]", "value": 76, "unit": "%"},
      {"measurement": "Population Pyknosed Nuclei (%)", "setting": "[2]", "value": 7, "unit": "%"},
      {"measurement": "Population Tubulin-Different-Phenotype (%)", "setting": "[2]", "value": 64, "unit": "%"},
      {"measurement": "Total Cell Count", "setting": "[2]", "value": 92},
      {"measurement": "Population Apoptotic (%)", "setting": "[3]", "value": 62, "unit": "%"},
      {"measurement": "Population Fragmented Nuclei (%)", "setting": "[3]", "value": 39, "unit": "%"},
      {"measurement": "Population Healthy Nuclei (%)", "setting": "[3]", "value": 42, "unit": "%"},
      {"measurement": "Population Hoechst High Intensity Objects (%)", "setting": "[3]", "value": 15, "unit": "%"},
      {"measurement": "Population Membrane Permeable-Phenotype (%)", "setting": "[3]", "value": 7, "unit": "%"},
      {"measurement": "Population Mitochondria Different-Phenotype (%)", "setting": "[3]", "value": 2, "unit": "%"},
      {"measurement": "Population Mitotic Cells (%)", "setting": "[3]", "value": 37, "unit": "%"},
      {"measurement": "Population Normal (%)", "setting": "[3]", "value": 84, "unit": "%"},
      {"measurement": "Population Pyknosed Nuclei (%)", "setting": "[3]", "value": 18, "unit": "%"},
      {"measurement": "Population Tubulin-Different-Phenotype (%)", "setting": "[3]", "value": 10, "unit": "%"},
      {"measurement": "Total Cell Count", "setting": "[3]", "value": 237},
      {"measurement": "Population Apoptotic (%)", "setting": "[4]", "value": 20, "unit": "%"},
      {"measurement": "Population Fragmented Nuclei (%)", "setting": "[4]", "value": 57, "unit": "%"},
      {"measurement": "Population Healthy Nuclei (%)", "setting": "[4]", "value": 34, "unit": "%"},
      {"measurement": "Population Hoechst High Intensity Objects (%)", "setting": "[4]", "value": 36, "unit": "%"},
      {"measurement": "Population Membrane Permeable-Phenotype (%)", "setting": "[4]", "value": 18, "unit": "%"},
      {"measurement": "Population Mitochondria Different-Phenotype (%)", "setting": "[4]", "value": 4, "unit": "%"},
      {"measurement": "Population Mitotic Cells (%)", "setting": "[4]", "value": 80, "unit": "%"},
      {"measurement": "Population Normal (%)", "setting": "[4]", "value": 64, "unit": "%"},
      {"measurement": "Population Pyknosed Nuclei (%)", "setting": "[4]", "value": 7, "unit": "%"},
      {"measurement": "Population Tubulin-Different-Phenotype (%)", "setting": "[4]", "value": 18, "unit": "%"},
      {"measurement": "Total Cell Count", "setting": "[4]", "value": 100},
      {"measurement": "Population Apoptotic (%)", "setting": "[5]", "value": 61, "unit": "%"},
      {"measurement": "Population Fragmented Nuclei (%)", "setting": "[5]", "value": 29, "unit": "%"},
      {"measurement": "Population Healthy Nuclei (%)", "setting": "[5]", "value": 60, "unit": "%"},
      {"measurement": "Population Hoechst High Intensity Objects (%)", "setting": "[5]", "value": 47, "unit": "%"},
      {"measurement": "Population Membrane Permeable-Phenotype (%)", "setting": "[5]", "value": 1, "unit": "%"},
      {"measurement": "Population Mitochondria Different-Phenotype (%)", "setting": "[5]", "value": 26, "unit": "%"},
      {"measurement": "Population Mitotic Cells (%)", "setting": "[5]", "value": 38, "unit": "%"},
      {"measurement": "Population Normal (%)", "setting": "[5]", "value": 52, "unit": "%"},
      {"measurement": "Population Pyknosed Nuclei (%)", "setting": "[5]", "value": 9, "unit": "%"},
      {"measurement": "Population Tubulin-Different-Phenotype (%)", "setting": "[5]", "value": 38, "unit": "%"},
      {"measurement": "Total Cell Count", "setting": "[5]", "value": 265},
      {"measurement": "Population Apoptotic (%)", "setting": "[6]", "value": 66, "unit": "%"},
      {"measurement": "Population Fragmented Nuclei (%)", "setting": "[6]", "value": 31, "unit": "%"},
      {"measurement": "Population Healthy Nuclei (%)", "setting": "[6]", "value": 56, "unit": "%"},
      {"measurement": "Population Hoechst High Intensity Objects (%)", "setting": "[6]", "value": 37, "unit": "%"},
      {"measurement": "Population Membrane Permeable-Phenotype (%)", "setting": "[6]", "value": 7, "unit": "%"},
      {"measurement": "Population Mitochondria Different-Phenotype (%)", "setting": "[6]", "value": 48, "unit": "%"},
      {"measurement": "Population Mitotic Cells (%)", "setting": "[6]", "value": 33, "unit": "%"},
      {"measurement": "Population Normal (%)", "setting": "[6]", "value": 62, "unit": "%"},
      {"measurement": "Population Pyknosed Nuclei (%)", "setting": "[6]", "value": 12, "unit": "%"},
      {"measurement": "Population Tubulin-Different-Phenotype (%)", "setting": "[6]", "value": 70, "unit": "%"},
      {"measurement": "Total Cell Count", "setting": "[6]", "value": 77},
      {"measurement": "Population Apoptotic (%)", "setting": "[7]", "value": 70, "unit": "%"},
      {"measurement": "Population Fragmented Nuclei (%)", "setting": "[7]", "value": 33, "unit": "%"},
      {"measurement": "Population Healthy Nuclei (%)", "setting": "[7]", "value": 50, "unit": "%"},
      {"measurement": "Population Hoechst High Intensity Objects (%)", "setting": "[7]", "value": 19, "unit": "%"},
      {"measurement": "Population Membrane Permeable-Phenotype (%)", "setting": "[7]", "value": 3, "unit": "%"},
      {"measurement": "Population Mitochondria Different-Phenotype (%)", "setting": "[7]", "value": 4, "unit": "%"},
      {"measurement": "Population Mitotic Cells (%)", "setting": "[7]", "value": 30, "unit": "%"},
      {"measurement": "Population Normal (%)", "setting": "[7]", "value": 80, "unit": "%"},
      {"measurement": "Population Pyknosed Nuclei (%)", "setting": "[7]", "value": 16, "unit": "%"},
      {"measurement": "Population Tubulin-Different-Phenotype (%)", "setting": "[7]", "value": 10, "unit": "%"},
      {"measurement": "Total Cell Count", "setting": "[7]", "value": 231},
      {"measurement": "Population Apoptotic (%)", "setting": "[8]", "value": 0, "unit": "%"},
      {"measurement": "Population Fragmented Nuclei (%)", "setting": "[8]", "value": 61, "unit": "%"},
      {"measurement": "Population Healthy Nuclei (%)", "setting": "[8]", "value": 35, "unit": "%"},
      {"measurement": "Population Hoechst High Intensity Objects (%)", "setting": "[8]", "value": 29, "unit": "%"},
      {"measurement": "Population Membrane Permeable-Phenotype (%)", "setting": "[8]", "value": 4, "unit": "%"},
      {"measurement": "Population Mitochondria Different-Phenotype (%)", "setting": "[8]", "value": 9, "unit": "%"},
      {"measurement": "Population Mitotic Cells (%)", "setting": "[8]", "value": 100, "unit": "%"},
      {"measurement": "Population Normal (%)", "setting": "[8]", "value": 70, "unit": "%"},
      {"measurement": "Population Pyknosed Nuclei (%)", "setting": "[8]", "value": 3, "unit": "%"},
      {"measurement": "Population Tubulin-Different-Phenotype (%)", "setting": "[8]", "value": 14, "unit": "%"},
      {"measurement": "Total Cell Count", "setting": "[8]", "value": 85}
    ]}
  ]
}
